Columns and labels:
Lung [1] = assay: Biodistribution in lung of NMRI mouse assessed as standard uptake value after 2 mins; assay type: ADME, organism-based; details: in vivo
Heart [2] = assay: Biodistribution in heart of NMRI mouse assessed as standard uptake value after 2 mins; assay type: ADME, organism-based; details: in vivo
Brain [3] = assay: Biodistribution in brain of NMRI mouse assessed as standard uptake value after 2 mins; assay type: ADME, organism-based; details: in vivo
Blood [4] = assay: Biodistribution in blood of NMRI mouse assessed as standard uptake value after 2 mins; assay type: ADME, organism-based; details: in vivo
Kidney [5] = assay: Biodistribution in kidney of NMRI mouse assessed as standard uptake value after 60 mins; assay type: ADME, organism-based; details: in vivo, 1 h
Liver [6] = assay: Biodistribution in liver of NMRI mouse assessed as standard uptake value after 60 mins; assay type: ADME, organism-based; details: in vivo, 1 h
[7] = Biodistribution in spleen/pancreas of NMRI mouse assessed as standard uptake value after 60 mins; assay type: ADME, organism-based; details: in vivo, 1 h
Intestine [8] = assay: Biodistribution in intestine of NMRI mouse after 2 mins; assay type: ADME, organism-based; details: in vivo
Summary of the method: (§1)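 Male NMRI mice (30-40 g) under ketamine/xylazine i.p. anesthesia received 0.1 mL of HPLC-purified 18F tracer (0.1 mCi/mL) or 11C tracer (1 mCi/mL) in water for injection via tail vein. Killed by decapitation at 2 or 60 min (n = 3 per time). Blood, organs and carcass weighed and gamma-counted. %ID = organ cpm/total cpm recovered. Blood mass taken as 7% of body mass. Mean ± SD.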

Brain [9] = assay: Biodistribution in brain of NMRI mouse after 2 mins; assay type: ADME, organism-based; details: in vivo; summary of the method: as §1
Blood [10] = assay: Biodistribution in blood of NMRI mouse after 2 mins; assay type: ADME, organism-based; details: in vivo; summary of the method: as §1
[11] = Biodistribution in carcass of NMRI mouse after 2 mins; assay type: ADME, organism-based; details: in vivo; summary of the method: as §1
[12] = Biodistribution in urine of NMRI mouse after 60 mins; assay type: ADME, organism-based; details: in vivo, 1 h; summary of the method: as §1
Kidney [13] = assay: Biodistribution in kidney of NMRI mouse after 60 mins; assay type: ADME, organism-based; details: in vivo, 1 h; summary of the method: as §1
Liver [14] = assay: Biodistribution in liver of NMRI mouse after 60 mins; assay type: ADME, organism-based; details: in vivo, 1 h; summary of the method: as §1
[15] = Biodistribution in spleen/pancreas of NMRI mouse after 60 mins; assay type: ADME, organism-based; details: in vivo, 1 h; summary of the method: as §1
Lung [16] = assay: Biodistribution in lung of NMRI mouse after 60 mins; assay type: ADME, organism-based; details: in vivo, 1 h; summary of the method: as §1
Heart [17] = assay: Biodistribution in heart of NMRI mouse after 60 mins; assay type: ADME, organism-based; details: in vivo, 1 h; summary of the method: as §1
Intestine [18] = assay: Biodistribution in intestine of NMRI mouse after 60 mins; assay type: ADME, organism-based; details: in vivo, 1 h; summary of the method: as §1
Brain [19] = assay: Biodistribution in brain of NMRI mouse after 60 mins; assay type: ADME, organism-based; details: in vivo, 1 h; summary of the method: as §1
Blood [20] = assay: Biodistribution in blood of NMRI mouse after 60 mins; assay type: ADME, organism-based; details: in vivo, 1 h; summary of the method: as §1
[21] = Biodistribution in carcass of NMRI mouse after 60 mins; assay type: ADME, organism-based; details: in vivo, 1 h; summary of the method: as §1
Kidney [22] = assay: Biodistribution in kidney of NMRI mouse assessed as standard uptake value after 2 mins; assay type: ADME, organism-based; details: in vivo
Liver [23] = assay: Biodistribution in liver of NMRI mouse assessed as standard uptake value after 2 mins; assay type: ADME, organism-based; details: in vivo
[24] = Biodistribution in spleen/pancreas of NMRI mouse assessed as standard uptake value after 2 mins; assay type: ADME, organism-based; details: in vivo
Lung [25] = assay: Biodistribution in lung of NMRI mouse assessed as standard uptake value after 60 mins; assay type: ADME, organism-based; details: in vivo, 1 h
Heart [26] = assay: Biodistribution in heart of NMRI mouse assessed as standard uptake value after 60 mins; assay type: ADME, organism-based; details: in vivo, 1 h
Brain [27] = assay: Biodistribution in brain of NMRI mouse assessed as standard uptake value after 60 mins; assay type: ADME, organism-based; details: in vivo, 1 h
Blood [28] = assay: Biodistribution in blood of NMRI mouse assessed as standard uptake value after 60 mins; assay type: ADME, organism-based; details: in vivo, 1 h
[29] = Partition coefficient, log P at pH 7.4; assay type: physicochemical; details: octanol/water
Summary of the method: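 HPLC-purified radiotracer partitioned between 1-octanol and 0.025 M phosphate buffer pH 7.4. Vortexed 2 min at room temperature, centrifuged 5 min, aliquots of both phases gamma-counted. P = octanol cpm/buffer cpm after density and mass correction; n = 6.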

[30] = Drug uptake in human 293T cells transduced with LacZ gene after 1 hr; assay type: ADME, cell-based; details: hek-293t
Summary of the method: (§2)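 Lentivirally transduced 293T cells (VZV-tk or LacZ control) plated in triplicate at 200 000 cells/well. After 24 h, 0.25 mL fresh medium with 5 µCi of the 18F tracer (3 h) or 30 µCi of the 11C tracer (1 h) added; 37 °C, 5% CO2. Cells washed thrice with ice-cold PBS, lysed, gamma-counted. Uptake given as % total radioactivity per mg protein (Bio-Rad assay); n = 3, unpaired two-sided t-test.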

[31] = Drug uptake in human 293T cells transduced with VZV-tk gene after 1 hr; assay type: ADME, cell-based; details: hek-293t; summary of the method: as §2
Plasma [32] = assay: Metabolic stability in mouse plasma assessed as radioactivity after 2 mins; assay type: ADME, cell-free
Summary of the method: (§3)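 Normal mice given 0.35-0.4 mCi of 11C tracer i.v. and decapitated at 2 or 30 min (plasma; one mouse per time) or 30/60 min (urine). EDTA plasma separated by centrifugation; urine used untreated. Samples spiked with authentic compound and run on Oasis HLB in series with C18, eluted with 0.05 M ammonium acetate/acetonitrile 70:30 at 1 mL/min. 1-mL fractions gamma-counted; intact tracer taken as % recovered radioactivity.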

[33] = Biodistribution in urine of NMRI mouse after 2 mins; assay type: ADME, organism-based; details: in vivo; summary of the method: as §1
Kidney [34] = assay: Biodistribution in kidney of NMRI mouse after 2 mins; assay type: ADME, organism-based; details: in vivo; summary of the method: as §1
Liver [35] = assay: Biodistribution in liver of NMRI mouse after 2 mins; assay type: ADME, organism-based; details: in vivo; summary of the method: as §1
[36] = Biodistribution in spleen/pancreas of NMRI mouse after 2 mins; assay type: ADME, organism-based; details: in vivo; summary of the method: as §1
Lung [37] = assay: Biodistribution in lung of NMRI mouse after 2 mins; assay type: ADME, organism-based; details: in vivo; summary of the method: as §1
Heart [38] = assay: Biodistribution in heart of NMRI mouse after 2 mins; assay type: ADME, organism-based; details: in vivo; summary of the method: as §1
Plasma [39] = assay: Metabolic stability in mouse plasma assessed as radioactivity after 30 mins; assay type: ADME, cell-free; details: 0.5 h; summary of the method: as §3
[40] = Metabolic stability in mouse urine after 30 mins; assay type: ADME, tissue-based; details: read-out: Stability; summary of the method: as §3
[41] = Metabolic stability in mouse urine after 60 mins; assay type: ADME, tissue-based; details: read-out: Stability; summary of the method: as §3
[42] = Ratio of drug uptake in LV-VZVTK-1-P transduced cells to LV-LacZ-I-P transduced 293T cells after 1 hr; assay type: ADME, cell-based; details: human
Summary of the method: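 Lentivirally transduced 293T cells (VZV-tk or LacZ control), plated in triplicate at 200 000 cells/well. After 24 h, given fresh medium with 30 µCi HPLC-purified 11C-labelled tracer per well, then 1 h at 37 °C in 5% CO2. Washed thrice in ice-cold PBS, lysed, gamma-counted, normalized to Bio-Rad protein (% total radioactivity/mg protein). VZV-tk/LacZ ratio, n = 3, unpaired Student t-test.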

## [11CH3]Oc1cccc(-c2cc3cn([C@H]4C[C@H](O)[C@@H](CO)O4)c(=O)nc3o2)c1
Lung [1]
  Drug uptake: 1
Heart [2]
  Drug uptake: 1
Brain [3]
  Drug uptake: 0.1
Blood [4]
  Drug uptake: 0.8
Kidney [5]
  Drug uptake: 0.2
Liver [6]
  Drug uptake: 0.7
[7]
  Drug uptake: 0.1
Intestine [8]
  Drug uptake: 25.6 %ID
Brain [9]
  Drug uptake: 0 %ID
Blood [10]
  Drug uptake: 5.4 %ID
[11]
  Drug uptake: 25.3 %ID
[12]
  Drug uptake: 28.2 %ID
Kidney [13]
  Drug uptake: 0.3 %ID
Liver [14]
  Drug uptake: 3.7 %ID
[15]
  Drug uptake: 0.1 %ID
Lung [16]
  Drug uptake: 0 %ID
Heart [17]
  Drug uptake: 0 %ID
Intestine [18]
  Drug uptake: 63.7 %ID
Brain [19]
  Drug uptake: 0 %ID
Blood [20]
  Drug uptake: 0.2 %ID
[21]
  Drug uptake: 3.5 %ID
Kidney [22]
  Drug uptake: 12.4
Liver [23]
  Drug uptake: 3.7
[24]
  Drug uptake: 2.7
Lung [25]
  Drug uptake: 0
Heart [26]
  Drug uptake: 0
Brain [27]
  Drug uptake: 0
Blood [28]
  Drug uptake: 0
[29]
  logD: 1.27
[30]
  Drug uptake: 0.24%
[31]
  Drug uptake: 12.8%
Plasma [32]
  Stability: 98%
[33]
  Drug uptake: 0.2 %ID
Kidney [34]
  Drug uptake: 21.7 %ID
Liver [35]
  Drug uptake: 21.3 %ID
[36]
  Drug uptake: 2.4 %ID
Lung [37]
  Drug uptake: 0.7 %ID
Heart [38]
  Drug uptake: 0.5 %ID
Plasma [39]
  Stability: 80%
[40]
  remaining at 0.5 h: 90%
[41]
  remaining at 1 h: 90%
[42]
  Ratio: 53
